A selection: hits, their analogues and other compounds. The true share with any hit is near 5.9%.
T cruzi growth: inhibitors of T. cruzi proliferation. T. cruzi beta-gal in NIH3T3, GalScreen luminescence, 90 h. inhibition, % at 8.34 µM. 5.9% of 77,000 active. AID 624255;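 active = mean inhibition above about 93%, with at least 55% of replicates each passing it, limit read from the data, passing the limit was not always enough; inconclusive = only one of those two conditions holds; inactive = neither condition holds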
GASC1 inh: inhibitors of human demethylase GASC-1 KDM4C; 0.15% of 96,000 active; Q9H3R0; GST-KDM4C 2-372, H3K9me3 peptide, LANCE TR-FRET; inhibition, % at 12.5 µM;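 active = mean replicate inhibition above about 25%, with at least 55% of replicates also reaching it, limit read from the data, passing the limit was not always enough; inconclusive = only one of those two conditions met; inactive = neither condition met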
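reagent = H3K9me3 peptide substrate, Fe(II), 2-oxoglutarate | system = GST-tagged GASC-1 (JMJD2C) catalytic fragment, aa 2-372 | amount = enzyme final amount 10 nM | read-out = Fall in 671/618 emission ratio as inhibition | medium = HEPES buffer, pH 7.5, plus ascorbate | schedule = 30 min reaction, 60 min detection, RT | measured by = LANCE TR-FRET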
IDH1 mut inh: inhibitors of human IDH1 R132H. O75874. IDH1 R132H reductase, diaphorase/resazurin fluorescence, 60 min. AID 624101. 0.18% of 70,000 active. inhibition, % at 10 µM; in the data active = inhibition above about 34%; inconclusive = no clear call, values can overlap the other calls; inactive = below about 11%;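 note: 0% = DMSO and 100% = no enzyme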
Target sequence (O75874 whole entry R132H): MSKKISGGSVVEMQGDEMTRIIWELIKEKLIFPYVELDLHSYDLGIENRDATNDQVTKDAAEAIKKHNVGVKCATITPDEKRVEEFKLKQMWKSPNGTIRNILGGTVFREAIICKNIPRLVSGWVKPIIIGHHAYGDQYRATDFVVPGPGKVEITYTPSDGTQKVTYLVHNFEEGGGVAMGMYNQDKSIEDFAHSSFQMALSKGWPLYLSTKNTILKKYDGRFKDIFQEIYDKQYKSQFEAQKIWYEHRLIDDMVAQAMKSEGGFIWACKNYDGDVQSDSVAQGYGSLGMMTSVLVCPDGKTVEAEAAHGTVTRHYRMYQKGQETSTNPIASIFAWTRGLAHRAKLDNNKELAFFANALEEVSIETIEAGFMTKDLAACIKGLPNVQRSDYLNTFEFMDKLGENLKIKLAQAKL
Pf Dd2 growth: blocks growth of Plasmodium falciparum Dd2 parasites | 2.3% of 94,000 active | activity change, % at 10 µM | P. falciparum Dd2 growth, SYBR Green, 72 h; hits give low values | AID 1159554; in the data active = activity change below about -80%; inconclusive = no clear call, values can overlap the other calls
The depositor's hits bear a star; ? = inconclusive; · = not tested or not shown; ! = not active in a repeat.

SMILES	T cruzi growth	GASC1 inh	IDH1 mut inh	Pf Dd2 growth
O=C(Nc1ccccc1F)N1CCCCN2[C@H](CO)[C@H](c3ccc(C#Cc4ccccc4)cc3)[C@H]2C1	42	-2	·	-69
COc1cccc(NC(=O)N2[C@H](CO)[C@H](c3ccccc3)[C@H]2CNC(C)C)c1	61	2	·	-67
C[C@@H]1CN([C@@H](C)CO)C(=O)Cc2cc(NC(=O)Cc3cn(C)c4ccccc34)ccc2O[C@H]1CN(C)Cc1ccc(Oc2ccccc2)cc1	9	6	0	-90*
COc1ccc(NC(=O)Nc2cccc3c2O[C@H](CN(C)Cc2ccc(C(=O)Nc4ccccc4N)cc2)[C@@H](C)CN([C@@H](C)CO)C3=O)cc1	105	0	·	-88*
Cc1nc(SC(C(=O)c2ccccc2)c2ccccc2)nc2c1CCCC2 (stereo not given)	·	·	0	·
COC(=O)c1cc(Br)ccc1NC(=O)COc1ccc(Cl)cc1C	·	·	0	·
C[C@@H]1CCCCO[C@H](CN(C)C(=O)Nc2ccc(F)cc2)[C@@H](C)CN([C@@H](C)CO)C(=O)c2cc(NC(=O)C3CCCCC3)ccc2O1	66	0	·	-86*
Cc1noc(C)c1S(=O)(=O)N(C)C[C@H]1OCCCC[C@@H](C)Oc2ccc(NC(=O)c3ccccc3)cc2C(=O)N([C@@H](C)CO)C[C@@H]1C	35	-1	·	-84*
COc1cc(Cl)c(C(Nc2ccccn2)c2cc(Cl)c3cccnc3c2O)cc1OC (stereo not given)	·	·	0	·
CN(C)C(=O)c1cccc(-c2ccc([C@@H]3[C@H](CO)N4CCCCN(Cc5cccnc5)C[C@@H]34)cc2)c1	13	-1	·	-5
CO[C@@H]1CN(C)C(=O)c2ccc(NC(=O)Nc3ccc(C(F)(F)F)cc3)cc2OC[C@@H](C)NC[C@@H]1C	·	1	·	-83*
COCc1cn([C@@H]2C[C@@H]3O[C@H](CO)CC[C@@H]3O[C@@H]2CCc2ccc(-c3ccc(OC)cc3)cc2)nn1	·	·	·	-94*
COc1cc(NS(=O)(=O)c2ccc(NC(=O)c3cccc4ccccc34)cc2)ncn1	·	·	0	·
N#C[C@H]1[C@@H](c2ccc(C#Cc3ccccc3F)cc2)[C@@H](CO)N1C(=O)C1CCCC1	·	4	·	-89*
Cc1ccc(NCC(O)CSc2nc3c(cc2C#N)CCCC3)cc1 (stereo not given)	·	·	0	·
COCC(=O)N1CCCCN2[C@H](C1)[C@H](c1ccc(C#Cc3ccccc3)cc1)[C@@H]2CO	43	0	·	0
C[C@@H]1CCCCO[C@H](CN(C)C(=O)Nc2ccc(C(F)(F)F)cc2)[C@H](C)CN([C@H](C)CO)C(=O)c2cc(NC(=O)Nc3ccc(F)cc3)ccc2O1	117*	1	1	-81*
COCC#Cc1ccc2c(c1)O[C@H](CN(C)Cc1ccccc1F)[C@H](C)CN([C@H](C)CO)S2(=O)=O	-1	1	-2	-46
O=C(O)C1CC=CCC1C(=O)Nc1ccc(Cc2ccncc2)cc1 (stereo not given)	·	·	0	·
O=C(O)C1OC(c2cccc(Cl)c2)=NC12CC2 (stereo not given)	·	·	0	·
COc1ccc2c3c([nH]c2c1)[C@H](CO)N(C(=O)C1CCCC1)CC31CCN(Cc2nccs2)CC1	·	-3	·	-83*
Cc1cccc(C)c1NC(=O)CSc1nnnn1-c1c(C)cccc1C	·	·	-1	·
COCC(=O)N1CCCCN2[C@H](C1)[C@@H](c1ccc(C#Cc3ccccc3)cc1)[C@@H]2CO	59	1	·	23
COc1ccc2c3c(n(C)c2c1)[C@@H](CO)N(C(=O)Nc1ccc(F)cc1)CC31CN(C(=O)c2ccc3c(c2)OCO3)C1	·	1	·	-87*
Cc1ccc(S(=O)(=O)N(C)C[C@H]2Oc3cc(C#Cc4ccncc4)ccc3S(=O)(=O)N([C@@H](C)CO)C[C@@H]2C)cc1	67	-13	-3	-86*
SMILES	T cruzi growth	GASC1 inh	IDH1 mut inh	Pf Dd2 growth
COc1ccccc1-c1ccc2c(c1)[C@@H]1[C@@H](CCN1C(=O)C1CCCCC1)[C@@H](CO)N2	-24	·	·	-85*
CO[C@@H]1CN(C)C(=O)c2ccc(NC(=O)C3CC3)cc2OC[C@H](C)N(Cc2cc(F)ccc2F)C[C@H]1C	3	0	0	-48
CCCN(C)C[C@@H]1OCCCC[C@H](C)Oc2ccc(NS(=O)(=O)c3ccc(C)cc3)cc2C(=O)N([C@@H](C)CO)C[C@H]1C	62	3	·	-94*
Cc1ccc(S(=O)(=O)N(C)C[C@@H]2Oc3c(NC(=O)c4nc5ccccc5s4)cccc3C(=O)N([C@@H](C)CO)C[C@H]2C)cc1	68	2	1	-85*
Cc1ccccc1-c1ccc(C2[C@@H]3CN(Cc4cccnc4)C[C@H]2N3)cc1 (stereo not given in full)	·	0	·	-90*!
C[C@@H]1CCCCO[C@H](CN(C)C(=O)Nc2ccc(C(F)(F)F)cc2)[C@@H](C)CN([C@H](C)CO)C(=O)c2cc(NC(=O)Nc3cccc4ccccc34)ccc2O1	43	-1	5	-82*
C[C@H](CO)N1C[C@H](C)[C@@H](CN(C)S(=O)(=O)c2cccc(F)c2)Oc2ncc(C#CC3CC3)cc2C1=O	-88	-1	·	-56
COc1ccc2c3c([nH]c2c1)[C@H](CO)N(CC1CC1)CC31CCN(Cc2ccccc2F)CC1	·	-2	·	-85*
CO[C@H]1CN(C)C(=O)c2cc(NC(=O)Nc3ccc(C(F)(F)F)cc3)ccc2OC[C@H](C)NC[C@H]1C	-16	0	0	-88*
COc1ccccc1C#Cc1ccc2c(c1)[C@H]1NCC[C@H]1[C@@H](CO)N2	·	-2	·	-87*
C[C@H](CO)N1C[C@H](C)[C@@H](CN(C)Cc2ccc(C(F)(F)F)cc2)Oc2c(NC(=O)CCCCCC(=O)Nc3ccccc3N)cccc2C1=O	·	-3	·	-89*
C[C@H](CO)N1C[C@H](C)[C@@H](CN(C)C(=O)NC2CCCCC2)Oc2ncc(/C=C/c3ccccc3)cc2C1=O	·	0	0	-84*
COc1ccccc1C#Cc1ccc([C@H]2[C@@H](C#N)N(C(=O)C3CCCC3)[C@@H]2CO)cc1	·	-2	·	-87*
Cc1ccc(-c2ccc3c(c2)O[C@H](CN(C)Cc2ccccn2)[C@@H](C)CN([C@H](C)CO)S3(=O)=O)cc1	91	2	0	-40
COc1cc(CCC(=O)N2CCC=CC2=O)cc(OC)c1OC	·	·	0	·
COc1ccc(CN(C)C[C@H]2OCCCC[C@H](C)Oc3ccc(NC(=O)Nc4ccc(C(F)(F)F)cc4)cc3C(=O)N([C@@H](C)CO)C[C@H]2C)cc1	59	·	·	-75
COc1cccc(CN(C)C[C@H]2OCc3ccccc3-c3c(n(C)c4ccccc34)C(=O)N([C@@H](C)CO)C[C@H]2C)c1	·	-3	·	-87*

Source: PubChem
